{
  "source": "ChEMBL document CHEMBL4118031",
  "about": "“Halogenated Compounds from Directed Fermentation of Penicillium concentricum, an Endophytic Fungus of the Liverwort Trichocolea tomentella” (J Nat Prod, 2017)",
  "key": {"[1]": {"system": "MCF7", "assay": "Cytotoxicity against human MCF7 cells after 3 days by sulforhodamine B assay", "assay_type": "functional, cell-based", "details": "MCF7, 72 h", "method_in_brief": "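Antiproliferative assay on MCF-7 breast cancer cells following a published protocol, with camptothecin as the positive control.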"}, "[2]": {"system": "HT-29", "assay": "Cytotoxicity against human HT-29 cells after 3 days by sulforhodamine B assay", "assay_type": "functional, cell-based", "details": "HT-29, 72 h", "method_in_brief": "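Antiproliferative assay on HT-29 colon cancer cells following a protocol from earlier work, with paclitaxel as the positive control.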"}},
  "data": [
    {"smiles": "COc1cc(O)c2c(=O)c3c(C)cc(O)cc3oc2c1", "values": [
      {"measurement": "IC50", "setting": "[1]", "result": "> 20", "unit": "µM"},
      {"measurement": "IC50", "setting": "[2]", "result": "> 20", "unit": "µM"}
    ]},
    {"smiles": "COC1=CC(=O)C[C@@H](C)[C@]12Oc1cc(OC)cc(OC)c1C2=O", "values": [
      {"measurement": "IC50", "setting": "[1]", "result": "> 20", "unit": "µM"},
      {"measurement": "IC50", "setting": "[2]", "result": "> 20", "unit": "µM"}
    ]},
    {"smiles": "COC1=CC(=O)C=C(C)[C@]12Oc1cc(OC)cc(OC)c1C2=O", "values": [
      {"measurement": "IC50", "setting": "[1]", "result": "> 20", "unit": "µM"},
      {"measurement": "IC50", "setting": "[2]", "result": "> 20", "unit": "µM"}
    ]},
    {"smiles": "O=C(OCCO)c1ccccc1", "values": [
      {"measurement": "IC50", "setting": "[1]", "result": "> 20", "unit": "µM"},
      {"measurement": "IC50", "setting": "[2]", "result": "> 20", "unit": "µM"}
    ]},
    {"smiles": "O=C1C(CO)=C[C@@H](O)[C@@H](O)[C@@H]1Br", "values": [
      {"measurement": "IC50", "setting": "[1]", "result": 9.7, "unit": "µM"}
    ]},
    {"smiles": "O=C1C(CO)=C[C@@H](O)[C@@H](O)[C@@H]1Cl", "values": [
      {"measurement": "IC50", "setting": "[1]", "result": "> 20", "unit": "µM"}
    ]},
    {"smiles": "OCc1cc(O)cc(Cl)c1O", "values": [
      {"measurement": "IC50", "setting": "[1]", "result": 14.9, "unit": "µM"}
    ]},
    {"smiles": "OCc1cc(O)cc(Br)c1O", "values": [
      {"measurement": "IC50", "setting": "[1]", "result": 8.4, "unit": "µM"}
    ]},
    {"smiles": "O=C1C(CO)=C[C@@H](O)[C@@H](O)[C@H]1Cl", "values": [
      {"measurement": "IC50", "setting": "[1]", "result": "> 20", "unit": "µM"}
    ]},
    {"smiles": "COc1cc(O)c(C(=O)c2c(C)cc(O)cc2OC)c(O)c1", "values": [
      {"measurement": "IC50", "setting": "[1]", "result": "> 20", "unit": "µM"},
      {"measurement": "IC50", "setting": "[2]", "result": "> 20", "unit": "µM"}
    ]},
    {"smiles": "COc1cc(O)c(C(=O)c2c(C)cc(O)cc2OC)c(O)c1Cl", "values": [
      {"measurement": "IC50", "setting": "[1]", "result": "> 20", "unit": "µM"},
      {"measurement": "IC50", "setting": "[2]", "result": "> 20", "unit": "µM"}
    ]},
    {"smiles": "O=C1C(CO)=C[C@@H](O)[C@@H](O)[C@H]1Br", "values": [
      {"measurement": "IC50", "setting": "[1]", "result": 9.7, "unit": "µM"}
    ]},
    {"smiles": "Cc1cc(O)cc2oc3cc(Cl)cc(O)c3c(=O)c12", "values": [
      {"measurement": "IC50", "setting": "[1]", "result": "> 20", "unit": "µM"}
    ]},
    {"smiles": "COc1cc(O)c2c(=O)c3c(C)cc(O)c(O)c3oc2c1", "values": [
      {"measurement": "IC50", "setting": "[1]", "result": "> 20", "unit": "µM"},
      {"measurement": "IC50", "setting": "[2]", "result": "> 20", "unit": "µM"}
    ]},
    {"smiles": "OCC(O)c1ccccc1", "note": "(racemic)", "values": [
      {"measurement": "IC50", "setting": "[1]", "result": "> 20", "unit": "µM"},
      {"measurement": "IC50", "setting": "[2]", "result": "> 20", "unit": "µM"}
    ]},
    {"smiles": "Cc1cc(O)cc2oc(=O)c3c(O)cc(O)cc3c12", "note": "[ALTERNARIOL]", "values": [
      {"measurement": "IC50", "setting": "[1]", "result": "> 20", "unit": "µM"},
      {"measurement": "IC50", "setting": "[2]", "result": "> 20", "unit": "µM"}
    ]},
    {"smiles": "CC[C@@]1(O)C(=O)OCc2c1cc1n(c2=O)Cc2cc3ccccc3nc2-1", "note": "[CAMPTOTHECIN]", "values": [
      {"measurement": "IC50", "setting": "[1]", "result": 0.073, "unit": "µM"}
    ]},
    {"smiles": "O=C1C(CO)=C[C@@H](O)[C@H]2O[C@@H]12", "note": "[EPOXYDON]", "values": [
      {"measurement": "IC50", "setting": "[1]", "result": 5.7, "unit": "µM"},
      {"measurement": "IC50", "setting": "[2]", "result": 14.1, "unit": "µM"}
    ]},
    {"smiles": "OCc1cc(O)ccc1O", "note": "[GENTISYL ALCOHOL]", "values": [
      {"measurement": "IC50", "setting": "[1]", "result": 17.1, "unit": "µM"},
      {"measurement": "IC50", "setting": "[2]", "result": 6.4, "unit": "µM"}
    ]},
    {"smiles": "COC1=CC(=O)C[C@@H](C)[C@]12Oc1c(Cl)c(OC)cc(OC)c1C2=O", "note": "[GRISEOFULVIN]", "values": [
      {"measurement": "IC50", "setting": "[1]", "result": 13.9, "unit": "µM"},
      {"measurement": "IC50", "setting": "[2]", "result": "> 20", "unit": "µM"}
    ]},
    {"smiles": "Cc1cc(O)cc2oc3cc(O)cc(O)c3c(=O)c12", "note": "[NORLICHEXANTHONE]", "values": [
      {"measurement": "IC50", "setting": "[1]", "result": "> 20", "unit": "µM"},
      {"measurement": "IC50", "setting": "[2]", "result": "> 20", "unit": "µM"}
    ]},
    {"smiles": "CC(=O)O[C@H]1C(=O)[C@@]2(C)[C@H]([C@H](OC(=O)c3ccccc3)[C@]3(O)C[C@H](OC(=O)[C@H](O)[C@@H](NC(=O)c4ccccc4)c4ccccc4)C(C)=C1C3(C)C)[C@]1(OC(C)=O)CO[C@@H]1C[C@@H]2O", "note": "[PACLITAXEL]", "values": [
      {"measurement": "IC50", "setting": "[2]", "result": 0.0014, "unit": "µM"}
    ]}
  ]
}
